Results reported in ChEMBL document CHEMBL1149247, “New COX-2/5-LOX inhibitors: apoptosis-inducing agents potentially useful in prostate cancer chemotherapy” (J Med Chem, 2004).
pIC50: −log10 of the molar value. Active and inactive are the calls of the source. The rule behind the calls is not given here.

Columns and labels:
PC-3 [1] = assay: Cell cycle arrest in human PC3 cells by accumulation at subG1 phase at 10 uM after 72 hrs by FACS flow cytometry; assay type: functional
Summary of the method: (§1)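 LNCaP or PC 3 cells seeded in 6-well plates, synchronized 24 h in serum-free medium, treated 72 h with varying compound concentrations; trypsinized cells pooled with supernatants, pelleted, fixed in cold ethanol overnight at 4 °C, then 30 min in PBS with RNase and propidium iodide. FACScan flow cytometry quantified sub-G1 (sub-diploid), G1, S and G2-M fractions as percent of cells.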

LNCaP [2] = assay: Cell cycle arrest in human LNCaP cells by accumulation at G2M phase at 10 uM after 72 hrs by FACS flow cytometry; assay type: functional; summary of the method: as §1
PC-3 [3] = assay: Inhibition of MMP9 secretion in androgen-independent human PC3 cells; assay type: functional, cell-based
LNCaP [4] = assay: Antiproliferative activity against androgen-sensitive human LNCaP cells after 72 hrs by MTT test; assay type: functional, cell-based
Summary of the method: (§2)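 Prostate carcinoma cells kept at 37 °C, 5% CO2 in RPMI 1640 with 10% fetal calf serum; seeded 1.8 × 10⁴ (PC 3) or 5.0 × 10⁴ (LNCaP) cells/well, grown 3 days, serum-starved 24 h for synchronization, then exposed 72 h to compounds in medium (<0.1% DMSO); growth read by colorimetric MTT. Mean of at least four independent determinations; single-dose lines at 100 μM.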

PC-3 [5] = assay: Cell cycle arrest in human PC3 cells by accumulation at S phase at 10 uM after 72 hrs by FACS flow cytometry; assay type: functional; summary of the method: as §1
Homo sapiens = species on record: Homo sapiens; assay: Selectivity for COX2 over COX1
Summary of the method: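 Ratio of COX-1 to COX-2 IC50s, each taken from PGE2 production in CHO cells transfected with COX-1 or with COX-2. Cells were seeded and, 18 h later, given fresh Ham's F12 with 10% fetal calf serum with or without compound. After 10 min they were stimulated with arachidonic acid, then for 10 min with calcium ionophore A 23187. Intracellular PGE2 was read by enzyme immunoassay, n = 2.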

PC-3 [6] = assay: Cell cycle arrest in human PC3 cells by accumulation at G2M phase at 10 uM after 72 hrs by FACS flow cytometry; assay type: functional; summary of the method: as §1
[7] = biological target: T1, Polyunsaturated fatty acid 5-lipoxygenase (Homo sapiens, UniProt P09917); assay: Inhibition of 5LOX in human whole blood assessed as inhibition of calcium ionophore A 23187-stimulated 5HETE production by HPLC analysis; assay type: functional, tissue-based
T1 sequence (P09917 whole entry): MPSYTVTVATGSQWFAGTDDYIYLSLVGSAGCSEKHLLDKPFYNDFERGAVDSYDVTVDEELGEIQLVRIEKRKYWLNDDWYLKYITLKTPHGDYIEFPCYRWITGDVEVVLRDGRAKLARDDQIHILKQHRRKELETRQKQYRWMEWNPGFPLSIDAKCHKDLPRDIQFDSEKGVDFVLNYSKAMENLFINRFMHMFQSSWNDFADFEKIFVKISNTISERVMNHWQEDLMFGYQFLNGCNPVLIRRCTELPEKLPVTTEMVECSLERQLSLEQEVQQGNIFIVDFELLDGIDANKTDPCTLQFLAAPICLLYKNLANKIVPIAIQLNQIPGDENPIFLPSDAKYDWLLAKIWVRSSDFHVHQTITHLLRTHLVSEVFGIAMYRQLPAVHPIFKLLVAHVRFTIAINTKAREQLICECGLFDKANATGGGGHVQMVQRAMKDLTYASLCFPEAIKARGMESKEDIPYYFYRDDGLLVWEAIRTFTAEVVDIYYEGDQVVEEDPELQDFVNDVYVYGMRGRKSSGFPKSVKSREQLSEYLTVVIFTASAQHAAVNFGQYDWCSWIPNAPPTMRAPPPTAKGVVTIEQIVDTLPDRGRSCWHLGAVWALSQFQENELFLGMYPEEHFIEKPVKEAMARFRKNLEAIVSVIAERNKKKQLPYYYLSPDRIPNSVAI
Summary of the method: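 Heparinized human whole blood, 1 mL aliquots, preincubated 15 min at 37 °C with compound or DMSO vehicle; then stimulated with 40 μM A 23187 for 15 min at 37 °C. 5-HETE extracted into ethyl acetate, then HPLC on a C18 column, methanol/water/acetic acid 80:20:0.08, pH 6.0, UV at 234 nm. IC50 from n = 2.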

[8] = biological target: T2, Prostaglandin G/H synthase 2 (Homo sapiens, UniProt P35354); assay: Inhibition of COX2 expressed in CHO cells assessed as inhibition of arachidonic acid-stimulated PGE2 production by enzyme immunoassay
T2 sequence (P35354 whole entry): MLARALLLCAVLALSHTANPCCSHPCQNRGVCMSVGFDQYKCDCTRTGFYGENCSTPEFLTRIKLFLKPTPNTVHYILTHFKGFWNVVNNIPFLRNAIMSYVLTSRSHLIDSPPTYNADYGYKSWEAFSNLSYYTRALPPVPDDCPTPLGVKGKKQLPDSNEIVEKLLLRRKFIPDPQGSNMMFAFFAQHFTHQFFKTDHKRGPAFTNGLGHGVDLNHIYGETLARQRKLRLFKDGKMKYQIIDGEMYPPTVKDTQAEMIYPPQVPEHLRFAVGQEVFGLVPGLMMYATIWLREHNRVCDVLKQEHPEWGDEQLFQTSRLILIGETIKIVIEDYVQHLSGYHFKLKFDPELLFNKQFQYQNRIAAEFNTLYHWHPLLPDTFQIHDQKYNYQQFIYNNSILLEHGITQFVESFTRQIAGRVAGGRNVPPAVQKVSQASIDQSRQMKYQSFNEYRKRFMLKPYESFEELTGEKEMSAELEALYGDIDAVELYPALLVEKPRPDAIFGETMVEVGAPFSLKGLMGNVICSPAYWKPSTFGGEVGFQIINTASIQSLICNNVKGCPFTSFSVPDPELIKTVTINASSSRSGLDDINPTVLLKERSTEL

[9] = biological target: Prostaglandin G/H synthase 1 (Homo sapiens, UniProt P23219); assay: Inhibition of COX1 expressed in CHO cells assessed as inhibition of arachidonic acid-stimulated PGE2 production by enzyme immunoassay; assay type: functional, cell-based
Chain of Prostaglandin G/H synthase 1 (P23219 whole entry): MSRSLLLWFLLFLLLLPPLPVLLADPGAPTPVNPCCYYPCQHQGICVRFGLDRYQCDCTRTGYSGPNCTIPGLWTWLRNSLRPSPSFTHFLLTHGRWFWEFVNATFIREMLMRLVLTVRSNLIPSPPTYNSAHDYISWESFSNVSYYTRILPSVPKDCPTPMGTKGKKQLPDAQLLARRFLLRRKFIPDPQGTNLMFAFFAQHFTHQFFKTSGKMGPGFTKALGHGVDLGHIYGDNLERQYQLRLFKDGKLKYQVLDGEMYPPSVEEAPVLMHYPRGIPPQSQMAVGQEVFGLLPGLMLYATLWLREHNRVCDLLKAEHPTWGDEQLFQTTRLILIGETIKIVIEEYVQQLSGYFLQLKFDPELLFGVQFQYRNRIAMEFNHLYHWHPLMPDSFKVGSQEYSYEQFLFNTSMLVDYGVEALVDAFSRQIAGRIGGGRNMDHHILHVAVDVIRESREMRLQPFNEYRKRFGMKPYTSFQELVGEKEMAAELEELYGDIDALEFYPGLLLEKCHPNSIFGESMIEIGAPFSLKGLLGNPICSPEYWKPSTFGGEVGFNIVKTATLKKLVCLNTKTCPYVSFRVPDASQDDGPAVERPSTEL

PC-3 [10] = assay: Cell cycle arrest in human PC3 cells by accumulation at G1 phase at 10 uM after 72 hrs by FACS flow cytometry; assay type: functional; summary of the method: as §1
LNCaP [11] = assay: Cell cycle arrest in human LNCaP cells by accumulation at S phase at 10 uM after 72 hrs by FACS flow cytometry; assay type: functional; summary of the method: as §1
LNCaP [12] = assay: Cell cycle arrest in human LNCaP cells by accumulation at subG1 phase at 10 uM after 72 hrs by FACS flow cytometry; assay type: functional; summary of the method: as §1
LNCaP [13] = assay: Cell cycle arrest in human LNCaP cells by accumulation at G1 phase at 10 uM after 72 hrs by FACS flow cytometry; assay type: functional; summary of the method: as §1
PC-3 [14] = assay: Antiproliferative activity against androgen-independent human PC3 cells after 72 hrs by MTT test; assay type: functional, cell-based; conditions: PC-3, 72 h; summary of the method: as §2
LNCaP [15] = assay: Cell cycle arrest in human LNCaP cells assessed as induction of G1 block at 100 uM by FACS flow cytometry; assay type: functional, cell-based; summary of the method: as §1
PC-3 [16] = assay: Antiproliferative activity against androgen-independent human PC3 cells at 100 uM after 72 hrs by MTT test; assay type: functional; summary of the method: as §2
LNCaP [17] = assay: Antiproliferative activity against androgen-sensitive human LNCaP cells at 100 uM after 72 hrs by MTT test; assay type: functional; summary of the method: as §2
LNCaP [18] = assay: Cell cycle arrest in human LNCaP cells by accumulation at subG1 phase at 100 uM after 72 hrs by FACS flow cytometry; assay type: functional; summary of the method: as §1
PC-3 [19] = assay: Cell cycle arrest in human PC3 cells by accumulation at G2M phase at 100 uM after 72 hrs by FACS flow cytometry; assay type: functional; summary of the method: as §1
PC-3 [20] = assay: Cell cycle arrest in human PC3 cells by accumulation at G1 phase at 100 uM after 72 hrs by FACS flow cytometry; assay type: functional; summary of the method: as §1
PC-3 [21] = assay: Cell cycle arrest in human PC3 cells by accumulation at subG1 phase at 100 uM after 72 hrs by FACS flow cytometry; assay type: functional; summary of the method: as §1
LNCaP [22] = assay: Cell cycle arrest in human LNCaP cells by accumulation at G2M phase at 100 uM after 72 hrs by FACS flow cytometry; assay type: functional; summary of the method: as §1
PC-3 [23] = assay: Cell cycle arrest in human PC3 cells by accumulation at S phase at 100 uM after 72 hrs by FACS flow cytometry; assay type: functional; summary of the method: as §1
LNCaP [24] = assay: Cell cycle arrest in human LNCaP cells by accumulation at G1 phase at 100 uM after 72 hrs by FACS flow cytometry; assay type: functional; summary of the method: as §1
LNCaP [25] = assay: Cell cycle arrest in human LNCaP cells by accumulation at S phase at 100 uM after 72 hrs by FACS flow cytometry; assay type: functional; summary of the method: as §1
LNCaP [26] = assay: Cell cycle arrest in human LNCaP cells by accumulation at subG1 phase at 50 uM after 72 hrs by FACS flow cytometry; assay type: functional; summary of the method: as §1
PC-3 [27] = assay: Cell cycle arrest in human PC3 cells by accumulation at S phase at 50 uM after 72 hrs by FACS flow cytometry; assay type: functional; summary of the method: as §1
PC-3 [28] = assay: Cell cycle arrest in human PC3 cells by accumulation at G1 phase at 50 uM after 72 hrs by FACS flow cytometry; assay type: functional; summary of the method: as §1
LNCaP [29] = assay: Cell cycle arrest in human LNCaP cells by accumulation at G1 phase at 50 uM after 72 hrs by FACS flow cytometry; assay type: functional; summary of the method: as §1
PC-3 [30] = assay: Cell cycle arrest in human PC3 cells by accumulation at subG1 phase at 50 uM after 72 hrs by FACS flow cytometry; assay type: functional; summary of the method: as §1
PC-3 [31] = assay: Cell cycle arrest in human PC3 cells by accumulation at G2M phase at 50 uM after 72 hrs by FACS flow cytometry; assay type: functional; summary of the method: as §1
LNCaP [32] = assay: Cell cycle arrest in human LNCaP cells by accumulation at S phase at 50 uM after 72 hrs by FACS flow cytometry; assay type: functional; summary of the method: as §1
LNCaP [33] = assay: Cell cycle arrest in human LNCaP cells by accumulation at G2M phase at 50 uM after 72 hrs by FACS flow cytometry; assay type: functional; summary of the method: as §1

Structure (SMILES) | pIC50 (LNCaP [4]) | Selectivity ratio (Homo sapiens) | pIC50 [7] | pIC50 [8] | pIC50 [9] | pIC50 (PC-3 [14]) | Activity (LNCaP [2]) [%] | Activity (LNCaP [11]) [%] | Activity (LNCaP [12]) [%] | Activity (LNCaP [13]) [%] | Activity (PC-3 [16]) [%] | Activity (LNCaP [17]) [%] | also measured
COC1(c2cc(F)cc(OCc3cc(-c4ccccc4)n(-c4ccc(S(N)(=O)=O)cc4)n3)c2)CCOCC1 | 4.30 | 257 | 6.13 | 7.00 | 4.59 | 4.34 | 8.2 | 6.9 | 10.8 | 74.2 | – | – | Activity (PC-3 [1]): 2.1%; Activity (PC-3 [3]): Active; Activity (PC-3 [5]): 6.6%; Activity (PC-3 [6]): 19.5%; Activity (PC-3 [10]): 71.5%
CS(=O)(=O)c1ccc(C2=C(c3ccccc3)C(=O)OC2)cc1 [ROFECOXIB] | – | – | – | – | – | – | 15.2 | 11.4 | 4 | 69.4 | 15 | 0 | Activity (LNCaP [15]): inactive
COC1(c2cc(F)cc(OCc3cc(-c4ccccc4)n(-c4ccc(C)cc4)n3)c2)CCOCC1 | – | 1 | 6.14 | 6.03 | 5.81 | – | 14.6 | 10.7 | 3.5 | 71.3 | 0 | 18 | –
COC1(c2cc(F)cc(OCc3cc(-c4ccccc4)n(-c4ccc(C)c(C)c4)n3)c2)CCOCC1 | – | – | 6.12 | 6.39 | – | 4.26 | 15 | 11.5 | 3.9 | 69.5 | – | 26 | –

Now from value to molecule, other results behind:

pIC50 (LNCaP [4]) | Selectivity ratio (Homo sapiens) | pIC50 [7] | pIC50 [8] | pIC50 [9] | pIC50 (PC-3 [14]) | Structure (SMILES) | Activity (LNCaP [2]) [%] | Activity (LNCaP [11]) [%] | Activity (LNCaP [12]) [%] | Activity (LNCaP [13]) [%] | Activity (PC-3 [16]) [%] | Activity (LNCaP [17]) [%] | also measured
4.08 | – | 6.52 | – | 4.58 | – | COC1(c2cc(F)cc(OCc3cc(-c4ccccc4)n(-c4ccc(S(C)(=O)=O)cc4)n3)c2)CCOCC1 | 14.7 | 11.2 | 3.6 | 70.1 | 45 | – | Activity (LNCaP [18]): 3.9%; Activity (PC-3 [19]): 25.9%; Activity (PC-3 [20]): 67.8%; Activity (PC-3 [21]): 1.2%; Activity (LNCaP [22]): 12%; Activity (PC-3 [23]): 5.1%; Activity (LNCaP [24]): 74.2%; Activity (LNCaP [25]): 9.9%
4.30 | – | < 5.00 | – | – | 4.33 | Cc1ccc(-c2cc(C(F)(F)F)nn2-c2ccc(S(N)(=O)=O)cc2)cc1 [CELECOXIB] | 11.3 | 9 | 3.9 | 75.7 | – | – | Activity (LNCaP [26]): 4%; Activity (PC-3 [27]): 5.8%; Activity (PC-3 [28]): 68.5%; Activity (LNCaP [29]): 78%; Activity (PC-3 [30]): 2.4%; Activity (PC-3 [31]): 23.5%; Activity (LNCaP [32]): 6.9%; Activity (LNCaP [33]): 11.1%
